The source made the active and inactive calls. The calls are words filed in the database; no cut-off is given here.
How the values were obtained:
[1] = system: Vesicular stomatitis virus; assay: Antiviral activity against Vesicular stomatitis virus; format: functional, organism-based
In short: (§1)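 Confluent cell monolayers (HEL, Vero, HeLa or MDCK) in 96-well plates were infected with 100 CCID50 of virus in the presence of varying compound concentrations. Cytopathicity was scored once it reached completion in untreated infected controls.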

Influenza B virus = assay: Antiviral activity against Influenza B virus; format: functional, organism-based; in short: as §1
[2] = system: Human herpesvirus 2 strain G; assay: Antiviral activity against HSV2 G Lyons; format: functional, organism-based
[3] = system: Human immunodeficiency virus 1; assay: Antiviral activity against HIV1 3B infected in human CEM cells assessed as reduction in virus- induced cytopathicity incubated for 4 to 5 days by microscopy based virus syncytium formation assay; format: functional, organism-based; settings: CCRF-CEM
In short: (§2)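 CEM cells at ~3 × 10^5 cells/mL, infected with 100 CCID50 of HIV per mL in the presence of compound dilutions. Incubated 4–5 days at 37 °C in humidified CO2. Syncytium (giant cell) formation scored by microscopy.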

[4] = Cytotoxicity against Varicella zoster virus infected HEL cells assessed as alteration of cell morphology incubated for 3 days by microscopy; format: cell-based; settings: human, HEL cells infected with Varicella zoster virus
In short: (§3)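 Cytotoxicity was given as the minimum cytotoxic concentration (MCC): the compound concentration causing a microscopically detectable change in HEL cell morphology.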

Punta Toro virus = assay: Antiviral activity against Punta Toro virus; format: functional, organism-based
Influenza A virus H3N2 = assay: Antiviral activity against Influenza A virus H3N2; format: functional, organism-based; in short: as §1
Influenza A virus = assay: Antiviral activity against Influenza A virus H1N1; format: functional, organism-based; in short: as §1
HEL = assay: Cytotoxicity against human cytomegalovirus infected HEL cells assessed as cell growth inhibition incubated for 3 days by coulter counter method; format: cell-based; settings: 72 h
In short: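 HEL cells were seeded at 5 × 10^3 cells/well and left to adhere and proliferate for 24 h, then compound-containing medium was added. After 3 days at 37 °C, cells were counted with a Coulter counter.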

Human alphaherpesvirus 1 = assay: Antiviral activity against HSV1 KOS; format: functional, organism-based
In short: (§4)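 Confluent cell monolayers in 96-well plates were inoculated with 100 CCID50 of virus together with varying compound concentrations. Cytopathicity was scored once it reached completion in untreated infected controls.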

Coxsackievirus B4 = assay: Antiviral activity against Human coxsackievirus B4; format: functional, organism-based
[5] = Cytotoxicity against human cytomegalovirus infected HEL cells assessed as alteration of cell morphology incubated for 3 days by microscopy; format: cell-based; settings: HEL cells infected with human cytomegalovirus; in short: as §3
[6] = system: Mammalian orthoreovirus 1; assay: Antiviral activity against Reovirus 1; format: functional
Sindbis virus = assay: Antiviral activity against Sindbis virus; format: functional, organism-based
Human betaherpesvirus 5 [7] = assay: Antiviral activity against human cytomegalovirus Davis infected in HEL cells assessed as reduction in viral plaque formation; format: functional, organism-based; settings: Human betaherpesvirus 5, Davis
In short: (§5)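 Confluent HEL fibroblasts were infected with 100 PFU of HCMV in the presence of varying compound concentrations. Plaques were counted once plaque formation was complete in untreated infected controls.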

Human betaherpesvirus 5 [8] = assay: Antiviral activity against human cytomegalovirus AD169 infected in HEL cells assessed as reduction in viral plaque formation; format: functional, organism-based; settings: Human betaherpesvirus 5, AD169, HEL; in short: as §5
Feline coronavirus = assay: Antiviral activity against Feline coronavirus; format: functional, organism-based
Human respirovirus 3 = assay: Antiviral activity against Parainfluenza 3 virus; format: functional, organism-based
[9] = system: Human immunodeficiency virus 2; assay: Antiviral activity against HIV2 ROD infected in human CEM cells assessed as reduction in virus- induced cytopathicity incubated for 4 to 5 days by microscopy based virus syncytium formation assay; format: functional, organism-based; settings: ISOLATE ROD, CCRF-CEM; in short: as §2
Vaccinia virus = assay: Antiviral activity against Vaccinia virus Lederle; format: functional, organism-based; settings: Orthopoxvirus vaccinia; in short: as §1
Human alphaherpesvirus 2 = assay: Antiviral activity against HSV2 Lyons; format: functional, organism-based; in short: as §4

Row | Compound | inhibition [1] | inhibition (Influenza B virus) | inhibition [2] | inhibition [3] | MCC at 72 h [4] [µM] | inhibition (Punta Toro virus) | inhibition (Influenza A virus H3N2) | inhibition (Influenza A virus) | inhibition (Human alphaherpesvirus 1) | inhibition (Coxsackievirus B4) | MCC at 72 h [5] [µM] | inhibition [6] | inhibition (Sindbis virus) | EC50 (Human betaherpesvirus 5 [7]) [µM] | EC50 (Human betaherpesvirus 5 [8]) [µM] | inhibition (Feline coronavirus) | inhibition (Human respirovirus 3) | inhibition [9] | inhibition (Vaccinia virus) | inhibition (Human alphaherpesvirus 2) | also measured
1 | O=C(Cn1c(=O)ccn(CCCCOCc2ccc(Br)cc2)c1=O)Nc1ccc(Oc2ccccc2)cc1 | inactive | inactive | inactive | inactive | > 100 | inactive | inactive | inactive | inactive | inactive | ≥ 4 | inactive | inactive | ≥ 1.2 | 1.8 | inactive | inactive | inactive | inactive | inactive | CC50 (HEL): 4.8 µM
2 | O=C(Cn1c(=O)ccn(Cc2ccc(Oc3ccc(Br)cc3)cc2)c1=O)Nc1ccc(Oc2ccccc2)cc1 | inactive | inactive | inactive | inactive | 20 | inactive | inactive | inactive | inactive | inactive | 4 | inactive | inactive | > 0.8 | > 0.8 | inactive | inactive | inactive | inactive | inactive | –
3 | O=C(Cn1c(=O)ccn(CCCCCOc2ccc(Br)cc2)c1=O)Nc1ccc(C(=O)c2ccccc2)cc1 | inactive | inactive | inactive | inactive | > 100 | inactive | inactive | inactive | inactive | inactive | ≥ 20 | inactive | inactive | 1.64 | 1.79 | inactive | inactive | inactive | inactive | inactive | CC50 (HEL): 5.8 µM
4 | N#Cc1ccc(OCCCCCn2ccc(=O)n(CC(=O)Nc3ccc(Oc4ccccc4)cc3)c2=O)cc1 | inactive | inactive | inactive | inactive | > 100 | inactive | inactive | inactive | inactive | inactive | ≥ 4 | inactive | inactive | 0.44 | 0.53 | inactive | inactive | inactive | inactive | inactive | CC50 (HEL): 4.9 µM
5 | O=C(Cn1c(=O)ccn(COCCOCc2ccc(Br)cc2)c1=O)Nc1ccc(Oc2ccccc2)cc1 | inactive | inactive | inactive | inactive | > 100 | inactive | inactive | inactive | inactive | inactive | 100 | inactive | inactive | > 20 | > 20 | inactive | inactive | inactive | inactive | inactive | –
6 | O=C(Cn1c(=O)c(I)cn(CCCCCOc2ccc(Br)cc2)c1=O)Nc1ccc(Oc2ccccc2)cc1 | inactive | inactive | inactive | inactive | > 100 | inactive | inactive | inactive | inactive | inactive | 100 | inactive | inactive | > 20 | > 20 | inactive | inactive | inactive | inactive | inactive | –
7 | Nc1ccn(C[C@@H](CO)OCP(=O)(O)O)c(=O)n1 [CIDOFOVIR] | – | – | – | – | – | – | – | – | – | – | > 300 | – | – | 0.84 | – | – | – | – | – | – | CC50 (HEL): ≥ 208 µM
8 | Nc1nc(O)c2ncn(COC(CO)CO)c2n1 [GANCICLOVIR] | – | – | – | – | – | – | – | – | – | – | > 350 | – | – | – | – | – | – | – | – | – | CC50 (HEL): ≥ 319 µM
9 | O=C(Cn1c(=O)ccn(CCCCCOc2ccc(Br)cc2)c1=O)Nc1ccc(OCc2ccccc2)cc1 | inactive | inactive | inactive | inactive | ≥ 20 | inactive | inactive | inactive | inactive | inactive | ≥ 20 | inactive | inactive | 4 | > 20 | inactive | inactive | inactive | inactive | inactive | –
10 | O=C(Cn1c(=O)ccn(CCCCCOc2ccc(Br)cc2)c1=O)Nc1ccccc1 | inactive | inactive | inactive | inactive | ≥ 20 | inactive | inactive | inactive | inactive | inactive | 20 | inactive | inactive | > 4 | > 4 | inactive | inactive | inactive | inactive | inactive | –
11 | O=C(Cn1c(=O)ccn(CCCCCCc2ccccc2)c1=O)Nc1ccc(Oc2ccccc2)cc1 | inactive | inactive | inactive | inactive | > 100 | inactive | inactive | inactive | inactive | inactive | 100 | inactive | inactive | > 20 | > 20 | inactive | inactive | inactive | inactive | inactive | –

— ChEMBL document CHEMBL3621200, “Toward the discovery of dual HCMV-VZV inhibitors: Synthesis, structure activity relationship analysis, and cytotoxicity studies of long chained 2-uracil-3-yl-N-(4-phenoxyphenyl)acetamides” (Bioorg Med Chem, 2015)
